In assay [1] the target is T1, Fatty-acid amide hydrolase 1 (Rattus norvegicus, UniProt P97612).
T1 sequence (P97612 whole entry): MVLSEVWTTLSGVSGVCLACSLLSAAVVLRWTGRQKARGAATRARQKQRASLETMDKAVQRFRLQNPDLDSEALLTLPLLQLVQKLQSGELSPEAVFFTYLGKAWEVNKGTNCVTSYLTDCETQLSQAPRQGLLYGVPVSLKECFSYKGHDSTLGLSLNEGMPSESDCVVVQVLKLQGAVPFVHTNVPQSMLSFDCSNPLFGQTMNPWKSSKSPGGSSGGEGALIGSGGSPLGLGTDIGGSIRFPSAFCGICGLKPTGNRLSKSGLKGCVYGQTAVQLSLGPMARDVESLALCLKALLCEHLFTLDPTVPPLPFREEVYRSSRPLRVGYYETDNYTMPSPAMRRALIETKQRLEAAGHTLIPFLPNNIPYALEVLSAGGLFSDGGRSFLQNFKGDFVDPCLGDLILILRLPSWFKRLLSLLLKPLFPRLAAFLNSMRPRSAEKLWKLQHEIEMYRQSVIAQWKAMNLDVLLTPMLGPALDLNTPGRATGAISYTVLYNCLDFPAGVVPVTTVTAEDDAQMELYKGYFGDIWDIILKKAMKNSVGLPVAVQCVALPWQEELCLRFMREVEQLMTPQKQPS
Put plainly: Inhibition of rat brain FAAH using [3H]AEA as substrate. A digest of the protocol:
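Brains (minus cerebella) of adult Wistar or Sprague-Dawley rats homogenized in HEPES/MgCl2 pH 7.0, washed by repeated centrifugation, preincubated 15 min at 37 °C, resuspended in Tris-HCl/EDTA/MgCl2 pH 7.4. 1 µg protein per assay mixed on ice with inhibitor, then 0.5 µM [3H]AEA with fatty acid-free BSA, 10 min at 37 °C. Charcoal/HCl stop, supernatant counted. At least five half-log concentrations, at least 3 experiments.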

The species named for assay [2] is Homo sapiens. The assay is described as follows: Selectivity ratio of IC50 for FAAH T488A mutant (unknown origin) expressed in human HeLa cells after 2 hrs to IC50 for FAAH (unknown origin) expressed in human HeLa cells transfected with empty vector after 2 hrs. In kind it is cell-based.
The species named for assay [3] is Homo sapiens. The assay is described as follows: Selectivity ratio of IC50 for FAAH T488A mutant (unknown origin) expressed in human HeLa cells after 18 hrs to IC50 for FAAH (unknown origin) expressed in human HeLa cells transfected with empty vector after 18 hrs. In kind it is cell-based.
For assay [4], the target named is T2, Fatty-acid amide hydrolase 1 (Homo sapiens, UniProt O00519, T488A). The assay is described as follows: Inhibition of FAAH T488A mutant (unknown origin) expressed in human HeLa cells using [3H]AEA as substrate after 2 hrs by liquid scintillation counting analysis. In kind it is cell-based.
For assay [5], the target named is T3, Fatty-acid amide hydrolase 1 (Homo sapiens, UniProt O00519).
T3 sequence (O00519 whole entry): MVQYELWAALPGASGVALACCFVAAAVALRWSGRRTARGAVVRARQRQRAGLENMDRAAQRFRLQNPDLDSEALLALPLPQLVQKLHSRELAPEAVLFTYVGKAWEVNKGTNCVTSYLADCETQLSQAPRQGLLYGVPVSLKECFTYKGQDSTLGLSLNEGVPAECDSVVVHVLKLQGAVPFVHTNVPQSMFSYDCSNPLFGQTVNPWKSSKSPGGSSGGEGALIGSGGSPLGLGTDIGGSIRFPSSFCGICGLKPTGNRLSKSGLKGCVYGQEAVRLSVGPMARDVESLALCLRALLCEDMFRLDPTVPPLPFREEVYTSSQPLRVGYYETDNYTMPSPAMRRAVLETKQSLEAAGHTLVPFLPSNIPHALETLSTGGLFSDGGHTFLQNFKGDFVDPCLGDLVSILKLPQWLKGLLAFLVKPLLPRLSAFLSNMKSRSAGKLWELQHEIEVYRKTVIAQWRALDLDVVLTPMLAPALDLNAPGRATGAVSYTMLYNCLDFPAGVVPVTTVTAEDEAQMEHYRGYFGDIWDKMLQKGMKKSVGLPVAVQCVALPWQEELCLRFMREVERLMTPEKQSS
The assay is described as follows: Inhibition of FAAH (unknown origin) expressed in human HeLa cells transfected with empty vector using [3H]AEA as substrate after 18 hrs. In kind it is cell-based.

Assay [6] concerns the target T3, Fatty-acid amide hydrolase 1. The assay is described as follows: Inhibition of FAAH (unknown origin) expressed in human HeLa cells using [3H]AEA as substrate after 18 hrs. In kind it is cell-based.
For assay [7] the target is unchanged. The assay is described as follows: Inhibition of FAAH (unknown origin) expressed in human HeLa cells transfected with empty vector using [3H]AEA as substrate after 2 hrs by liquid scintillation counting analysis. In kind it is cell-based.
Assay [8] deals with T2, Fatty-acid amide hydrolase 1. The assay is described as follows: Inhibition of FAAH T488A mutant (unknown origin) expressed in human HeLa cells using [3H]AEA as substrate after 18 hrs. In kind it is cell-based.
Assay [9] addresses T3, Fatty-acid amide hydrolase 1. The assay is described as follows: Inhibition of FAAH (unknown origin) expressed in human HeLa cells using [3H]AEA as substrate after 2 hrs by liquid scintillation counting analysis. In kind it is cell-based.

Our source for the IC50 and Ratio IC50 values is ChEMBL document CHEMBL4138113, “Novel propanamides as fatty acid amide hydrolase inhibitors” (Eur J Med Chem, 2017).

pIC50: −log10 of the molar value.

T2 sequence (O00519 whole entry T488A): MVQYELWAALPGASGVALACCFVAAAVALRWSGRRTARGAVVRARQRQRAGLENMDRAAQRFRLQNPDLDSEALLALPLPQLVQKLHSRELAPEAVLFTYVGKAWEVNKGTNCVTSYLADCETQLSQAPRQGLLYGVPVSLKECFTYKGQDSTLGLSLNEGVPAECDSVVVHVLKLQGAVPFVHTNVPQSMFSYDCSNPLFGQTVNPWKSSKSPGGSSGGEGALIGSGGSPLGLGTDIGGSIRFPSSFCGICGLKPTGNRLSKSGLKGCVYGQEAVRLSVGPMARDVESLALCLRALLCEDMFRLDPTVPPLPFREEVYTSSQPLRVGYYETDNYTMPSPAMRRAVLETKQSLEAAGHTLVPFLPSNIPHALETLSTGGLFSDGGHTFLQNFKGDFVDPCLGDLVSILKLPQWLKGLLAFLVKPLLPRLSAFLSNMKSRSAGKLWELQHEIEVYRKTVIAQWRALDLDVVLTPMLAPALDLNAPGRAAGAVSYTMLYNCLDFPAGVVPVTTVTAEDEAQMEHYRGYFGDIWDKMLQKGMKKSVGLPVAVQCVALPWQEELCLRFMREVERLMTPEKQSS

For `CCCCC/C=C\C/C=C\C/C=C\C/C=C\CCCC(=O)NCCc1c[nH]c2ccc(O)cc12`, in assay [1], the negative-log IC50 (pIC50) (in general, the negative decadic logarithm of the IC50, by convention in mol/L) was 5.92.
In the case of `Cc1cccnc1NC(=O)[C@H](C)c1ccc(-c2ccccc2)c(F)c1`, the Ratio IC50 was 0.9 to 3.1 in assay [2] and 3.5 in [3]. Moreover, the pIC50 was 5.64 to 5.70 in assay [4]; 5.10 in assay [5]; 5.08 in assay [6]; 5.52 to 6.19 in [7]; 4.55 in [8]; 6.15 in assay [9].
